Test results taken from ChEMBL document CHEMBL4689842, “EUbOPEN Chemogenomics Library wave 1” (2021).
“And” between values parts separate entries of the source, which are not always exact repeats. Equal values may be shown once.

Tested on: Fibroblast
Experiment: Multiplex assay against human fibroblast
Assay type: toxicity, cell-based
Method in brief: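 Phenotypes for tubulin, mitochondrial mass and membrane permeability are expressed as per cents of healthy-nucleus cells. Cells were stained live at seeding with Hoechst33342, BioTracker Green Microtubule Cytoskeleton Dye, MitoTracker Red and Annexin V Alexa Fluor 680, then imaged after compound addition on a CQ1 microscope at 37°C and 5% CO2. Machine-learning gating in CellPathfinder separated Hoechst high-intensity objects from normal cells, divided normal cells by nuclear state (healthy, pyknosed, fragmented) and divided pyknosed cells into mitotic or apoptotic.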

[1] = 12 h, 1 µM, compound concentration 1 uM, replicate 1
[2] = 12 h, 1 µM, compound concentration 1 uM, replicate 2
[3] = 12 h, 10 µM, compound concentration 10 uM, replicate 1
[4] = 12 h, 10 µM, compound concentration 10 uM, replicate 2
[5] = 24 h, 1 µM, compound concentration 1 uM, replicate 1
[6] = 24 h, 1 µM, compound concentration 1 uM, replicate 2
[7] = 24 h, 10 µM, compound concentration 10 uM, replicate 1
[8] = 24 h, 10 µM, compound concentration 10 uM, replicate 2
[9] = 48 h, 1 µM, compound concentration 1 uM, replicate 1
[10] = 48 h, 1 µM, compound concentration 1 uM, replicate 2
[11] = 48 h, 10 µM, compound concentration 10 uM, replicate 1
[12] = 48 h, 10 µM, compound concentration 10 uM, replicate 2

## O=C(Nc1ccc(-n2nc(-c3cccnc3)cc2C(F)(F)F)cn1)c1ccc(-c2ccccc2)c(F)c1 [BI 2049]
[1]
  Population Apoptotic (%): 63%
  Population Fragmented Nuclei (%): 29%
  Population Healthy Nuclei (%): 30%
  Population Hoechst High Intensity Objects (%): 10%
  Population Membrane Permeable-Phenotype (%): 32%
  Population Mitochondria Different-Phenotype (%): 8%
  Population Mitotic Cells (%): 36%
  Population Normal (%): 89%
  Population Pyknosed Nuclei (%): 40%
  Population Tubulin-Different-Phenotype (%): 44%
  Total Cell Count: 92
[2]
  Population Apoptotic (%): 50%
  Population Fragmented Nuclei (%): 4%
  Population Healthy Nuclei (%): 85%
  Population Hoechst High Intensity Objects (%): 8%
  Population Membrane Permeable-Phenotype (%): 3%
  Population Mitochondria Different-Phenotype (%): 7%
  Population Mitotic Cells (%): 50%
  Population Normal (%): 91%
  Population Pyknosed Nuclei (%): 9%
  Total Cell Count: 69
[3]
  Population Apoptotic (%): 58%
  Population Fragmented Nuclei (%): 11%
  Population Healthy Nuclei (%): 41%
  Population Hoechst High Intensity Objects (%): 9%
  Population Membrane Permeable-Phenotype (%): 22%
  Population Mitochondria Different-Phenotype (%): 22%
  Population Mitotic Cells (%): 41%
  Population Normal (%): 90%
  Population Pyknosed Nuclei (%): 46%
  Population Tubulin-Different-Phenotype (%): 62%
  Total Cell Count: 93
[4]
  Population Apoptotic (%): 0%
  Population Fragmented Nuclei (%): 18%
  Population Healthy Nuclei (%): 81%
  Population Hoechst High Intensity Objects (%): 6%
  Population Membrane Permeable-Phenotype (%): 4%
  Population Mitochondria Different-Phenotype (%): 12%
  Population Mitotic Cells (%): 0%
  Population Normal (%): 93%
  Population Pyknosed Nuclei (%): 0%
  Population Tubulin-Different-Phenotype (%): 8%
  Total Cell Count: 65
[5]
  Population Apoptotic (%): 61%
  Population Fragmented Nuclei (%): 32%
  Population Healthy Nuclei (%): 36%
  Population Hoechst High Intensity Objects (%): 14%
  Population Membrane Permeable-Phenotype (%): 32%
  Population Mitochondria Different-Phenotype (%): 12%
  Population Mitotic Cells (%): 38%
  Population Normal (%): 85%
  Population Pyknosed Nuclei (%): 30%
  Population Tubulin-Different-Phenotype (%): 58%
  Total Cell Count: 98
[6]
  Population Apoptotic (%): 25%
  Population Fragmented Nuclei (%): 7%
  Population Healthy Nuclei (%): 83%
  Population Hoechst High Intensity Objects (%): 7%
  Population Membrane Permeable-Phenotype (%): 4%
  Population Mitochondria Different-Phenotype (%): 9%
  Population Mitotic Cells (%): 75%
  Population Normal (%): 92%
  Population Pyknosed Nuclei (%): 8%
  Population Tubulin-Different-Phenotype (%): 37%
  Total Cell Count: 96
[7]
  Population Apoptotic (%): 66%
  Population Fragmented Nuclei (%): 24%
  Population Healthy Nuclei (%): 42%
  Population Hoechst High Intensity Objects (%): 8%
  Population Membrane Permeable-Phenotype (%): 12%
  Population Mitochondria Different-Phenotype (%): 17%
  Population Mitotic Cells (%): 33%
  Population Normal (%): 91%
  Population Pyknosed Nuclei (%): 32%
  Population Tubulin-Different-Phenotype (%): 46%
  Total Cell Count: 99
[8]
  Population Apoptotic (%): 0%
  Population Fragmented Nuclei (%): 11%
  Population Healthy Nuclei (%): 84%
  Population Hoechst High Intensity Objects (%): 3%
  Population Membrane Permeable-Phenotype (%): 4%
  Population Mitochondria Different-Phenotype (%): 13%
  Population Mitotic Cells (%): 100%
  Population Normal (%): 96%
  Population Pyknosed Nuclei (%): 3%
  Population Tubulin-Different-Phenotype (%): 10%
  Total Cell Count: 82
[9]
  Population Apoptotic (%): 64%
  Population Fragmented Nuclei (%): 26%
  Population Healthy Nuclei (%): 45%
  Population Hoechst High Intensity Objects (%): 9%
  Population Membrane Permeable-Phenotype (%): 40%
  Population Mitochondria Different-Phenotype (%): 2%
  Population Mitotic Cells (%): 36%
  Population Normal (%): 90%
  Population Pyknosed Nuclei (%): 28%
  Population Tubulin-Different-Phenotype (%): 37%
  Total Cell Count: 97
[10]
  Population Apoptotic (%): 100%
  Population Fragmented Nuclei (%): 25%
  Population Healthy Nuclei (%): 72%
  Population Hoechst High Intensity Objects (%): 16%
  Population Membrane Permeable-Phenotype (%): 17%
  Population Mitotic Cells (%): 0%
  Population Normal (%): 83%
  Population Pyknosed Nuclei (%): 1%
  Population Tubulin-Different-Phenotype (%): 5%
  Total Cell Count: 66
[11]
  Population Apoptotic (%): 72%
  Population Fragmented Nuclei (%): 30%
  Population Healthy Nuclei (%): 50%
  Population Hoechst High Intensity Objects (%): 15%
  Population Membrane Permeable-Phenotype (%): 35%
  Population Mitochondria Different-Phenotype (%): 14%
  Population Mitotic Cells (%): 27%
  Population Normal (%): 84%
  Population Pyknosed Nuclei (%): 18%
  Population Tubulin-Different-Phenotype (%): 64%
  Total Cell Count: 113
[12]
  Population Apoptotic (%): 100%
  Population Fragmented Nuclei (%): 14%
  Population Healthy Nuclei (%): 85%
  Population Hoechst High Intensity Objects (%): 9%
  Population Membrane Permeable-Phenotype (%): 15%
  Population Mitochondria Different-Phenotype (%): 1%
  Population Mitotic Cells (%): 0%
  Population Normal (%): 90%
  Population Pyknosed Nuclei (%): 0%
  Population Tubulin-Different-Phenotype (%): 35%
  Total Cell Count: 140

## Cn1nc(C(=O)NCc2ccc(C(=O)O)cc2)cc1-c1ccc2[nH]ccc2c1 [BI 4395]
[3]
  Population Apoptotic (%): 77% and 69%
  Population Fragmented Nuclei (%): 29% and 28%
  Population Healthy Nuclei (%): 57%
  Population Hoechst High Intensity Objects (%): 12% and 19%
  Population Mitochondria Different-Phenotype (%): 3% and 2%
  Population Mitotic Cells (%): 22% and 30%
  Population Normal (%): 87% and 80%
  Population Pyknosed Nuclei (%): 13% and 14%
  Population Tubulin-Different-Phenotype (%): 9% and 4%
  Total Cell Count: 190 and 199
[4]
  Population Apoptotic (%): 42% and 100%
  Population Fragmented Nuclei (%): 43% and 54%
  Population Healthy Nuclei (%): 38% and 39%
  Population Hoechst High Intensity Objects (%): 29% and 49%
  Population Membrane Permeable-Phenotype (%): 26% and 9%
  Population Mitochondria Different-Phenotype (%): 13% and 0%
  Population Normal (%): 70% and 50%
  Total Cell Count: 55 and 104
[7]
  Population Apoptotic (%): 71% and 69%
  Population Fragmented Nuclei (%): 29% and 27%
  Population Healthy Nuclei (%): 58% and 57%
  Population Hoechst High Intensity Objects (%): 12% and 17%
  Population Membrane Permeable-Phenotype (%): 9% and 5%
  Population Mitochondria Different-Phenotype (%): 2% and 0%
  Population Mitotic Cells (%): 28% and 30%
  Population Normal (%): 87% and 82%
  Population Pyknosed Nuclei (%): 14%
  Population Tubulin-Different-Phenotype (%): 7% and 4%
  Total Cell Count: 202 and 211
[8]
  Population Fragmented Nuclei (%): 75% and 51%
  Population Healthy Nuclei (%): 25% and 37%
  Population Hoechst High Intensity Objects (%): 44% and 38%
  Population Membrane Permeable-Phenotype (%): 15%
  Population Mitochondria Different-Phenotype (%): 15% and 7%
  Population Mitotic Cells (%): 0%
  Population Normal (%): 55% and 61%
  Population Pyknosed Nuclei (%): 0% and 11%
  Population Tubulin-Different-Phenotype (%): 15% and 38%
  Total Cell Count: 94 and 57

## COCC(=O)NC/C=C/c1ccc2ncnc(Nc3ccc(Oc4ccc(C)nc4)c(C)c3)c2c1 [CP-724714]
[1]
  Population Apoptotic (%): 52% and 82%
  Population Fragmented Nuclei (%): 30% and 25%
  Population Healthy Nuclei (%): 51% and 59%
  Population Hoechst High Intensity Objects (%): 14% and 12%
  Population Membrane Permeable-Phenotype (%): 29% and 10%
  Population Mitotic Cells (%): 47% and 17%
  Population Normal (%): 85% and 87%
  Population Pyknosed Nuclei (%): 18%
  Total Cell Count: 245 and 254
[2]
  Population Fragmented Nuclei (%): 50% and 54%
  Population Healthy Nuclei (%): 33% and 20%
  Population Hoechst High Intensity Objects (%): 27% and 42%
  Population Membrane Permeable-Phenotype (%): 22% and 11%
  Population Normal (%): 72% and 57%
  Population Pyknosed Nuclei (%): 15% and 25%
  Population Tubulin-Different-Phenotype (%): 22% and 44%
  Total Cell Count: 73 and 76
[3]
  Population Apoptotic (%): 51%
  Population Fragmented Nuclei (%): 33%
  Population Healthy Nuclei (%): 37%
  Population Hoechst High Intensity Objects (%): 14%
  Population Membrane Permeable-Phenotype (%): 14%
  Population Mitochondria Different-Phenotype (%): 50%
  Population Mitotic Cells (%): 48%
  Population Normal (%): 85%
  Population Pyknosed Nuclei (%): 29%
  Population Tubulin-Different-Phenotype (%): 87%
  Total Cell Count: 148
[4]
  Population Apoptotic (%): 80%
  Population Fragmented Nuclei (%): 18%
  Population Healthy Nuclei (%): 63%
  Population Hoechst High Intensity Objects (%): 11%
  Population Membrane Permeable-Phenotype (%): 37%
  Population Mitochondria Different-Phenotype (%): 94%
  Population Mitotic Cells (%): 20%
  Population Normal (%): 88%
  Population Pyknosed Nuclei (%): 18%
  Population Tubulin-Different-Phenotype (%): 100%
  Total Cell Count: 62
[5]
  Population Apoptotic (%): 58% and 59%
  Population Fragmented Nuclei (%): 30% and 19%
  Population Healthy Nuclei (%): 51% and 62%
  Population Hoechst High Intensity Objects (%): 14% and 11%
  Population Mitotic Cells (%): 41% and 40%
  Population Normal (%): 85% and 88%
  Population Pyknosed Nuclei (%): 17% and 18%
  Total Cell Count: 243 and 259
[6]
  Population Apoptotic (%): 37% and 77%
  Population Fragmented Nuclei (%): 55% and 57%
  Population Healthy Nuclei (%): 31% and 21%
  Population Hoechst High Intensity Objects (%): 24% and 51%
  Population Membrane Permeable-Phenotype (%): 16% and 11%
  Population Mitochondria Different-Phenotype (%): 22% and 33%
  Population Mitotic Cells (%): 62% and 22%
  Population Normal (%): 75% and 48%
  Population Pyknosed Nuclei (%): 13% and 21%
  Total Cell Count: 77 and 86
[7]
  Population Apoptotic (%): 57%
  Population Fragmented Nuclei (%): 34%
  Population Healthy Nuclei (%): 34%
  Population Hoechst High Intensity Objects (%): 14%
  Population Membrane Permeable-Phenotype (%): 16%
  Population Mitochondria Different-Phenotype (%): 69%
  Population Mitotic Cells (%): 42%
  Population Normal (%): 85%
  Population Pyknosed Nuclei (%): 30%
  Population Tubulin-Different-Phenotype (%): 95%
  Total Cell Count: 144
[8]
  Population Apoptotic (%): 60%
  Population Fragmented Nuclei (%): 16%
  Population Healthy Nuclei (%): 54%
  Population Hoechst High Intensity Objects (%): 11%
  Population Membrane Permeable-Phenotype (%): 51%
  Population Mitochondria Different-Phenotype (%): 96%
  Population Mitotic Cells (%): 40%
  Population Normal (%): 88%
  Population Pyknosed Nuclei (%): 28%
  Population Tubulin-Different-Phenotype (%): 100%
  Total Cell Count: 60
[11]
  Population Apoptotic (%): 77%
  Population Fragmented Nuclei (%): 35%
  Population Healthy Nuclei (%): 44%
  Population Hoechst High Intensity Objects (%): 14%
  Population Membrane Permeable-Phenotype (%): 10%
  Population Mitochondria Different-Phenotype (%): 41%
  Population Mitotic Cells (%): 22%
  Population Normal (%): 85%
  Population Pyknosed Nuclei (%): 20%
  Population Tubulin-Different-Phenotype (%): 86%
  Total Cell Count: 154
[12]
  Population Apoptotic (%): 40%
  Population Fragmented Nuclei (%): 34%
  Population Healthy Nuclei (%): 61%
  Population Hoechst High Intensity Objects (%): 8%
  Population Membrane Permeable-Phenotype (%): 14%
  Population Mitochondria Different-Phenotype (%): 34%
  Population Mitotic Cells (%): 60%
  Population Normal (%): 91%
  Population Pyknosed Nuclei (%): 3%
  Population Tubulin-Different-Phenotype (%): 94%
  Total Cell Count: 163
